Among the data in ChEMBL document CHEMBL1142697, “Beta-lactam screening by specific residues of the OmpF eyelet” (2005) are Lysis diameter and Susceptibility values, retold here.

Experiment [1] concerns Klebsiella aerogenes. The experiment can be described thus: Mean lysis diameter of wild type Enterobacter aerogenes EA289 with OmpF by standard disk diffusion method on MH agar. In kind it is functional. An outline of the steps:
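EA289 is transformed with a plasmid encoding wild-type OmpF and grown in LB at 37 °C with gentle shaking, with kanamycin (50 µg/mL) or IPTG (1 mM) as needed to keep the plasmid. OmpF expression level is checked. For the disk diffusion test, MH broth culture (10^7 bacteria/mL) is spread on MH agar with antibiotic disks. Zone diameter (mm) is read after 24 h at 37 °C, mean of 3–5 experiments.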
Background: A growth-free zone around the sample is the usual read-out of agar diffusion tests.

The subject of experiment [2] is Klebsiella aerogenes. The experiment can be described thus: Mean lysis diameter was measured against Enterobacter aerogenes EA289 with D121A mutation by standard disk diffusion method on MH agar. In kind it is functional. An outline of the steps:
(§1)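 Porin-deficient, β-lactamase-producing Enterobacter aerogenes EA289 carrying plasmid-borne wild-type OmpF, D113A or D121A. Grown in LB at 37 °C with gentle shaking, with kanamycin (50 µg/mL) or IPTG (1 mM); porin expression checked. Disk diffusion: 3 mL MH broth culture (10^7 bacteria/mL) spread on MH agar, antibiotic disks applied, inhibition diameter (mm) after 24 h at 37 °C. Mean of 3–5 experiments, versus the wild-type OmpF strain.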

For experiment [3], the system named is Klebsiella aerogenes. Nature of the experiment: Mean lysis diameter of Enterobacter aerogenes EA289 with D113A mutation by standard disk diffusion method on MH agar. In kind it is functional. An outline of the steps: as §1
Experiment [4] relates to Klebsiella aerogenes. Nature of the experiment: Mean lysis diameter of porin deficient Enterobacter aerogenes EA289 by standard disk diffusion method on MH agar. In kind it is functional. In outline: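 Porin-deficient, β-lactamase-expressing E. aerogenes EA289 is grown in Luria Bertani broth at 37 °C with gentle shaking. An MH broth culture at 10^7 bacteria/mL is spread on MH agar and antibiotic-loaded disks are applied. The inhibition diameter (mm) around each disk is read after 24 h at 37 °C, averaged over three to five experiments.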

Experiment [5] concerns Escherichia coli. Nature of the experiment: Bacterial susceptibility induced by D121 mutation in Escherichia coli OmpF. It counts as functional, organism-based. An outline of the steps:
as §1

Experiment [6] deals with Escherichia coli. Nature of the experiment: Bacterial susceptibility induced by D113 mutation in Escherichia coli OmpF. In kind it is functional, organism-based. An outline of the steps:
as §1

Each structure is given as a SMILES string.

As to `CC1(C)S[C@@H]2[C@H](NC(=O)[C@H](N)c3ccccc3)C(=O)N2[C@H]1C(=O)O` [AMPICILLIN], the Lysis diameter in experiment [1] is reported as 6 mm; in experiment [2], 7 mm; in experiment [3] it was 16 mm; in experiment [4], 6 mm.
As to `CO/N=C(\C(=O)N[C@@H]1C(=O)N2C(C(=O)[O-])=C(C[N+]3(C)CCCC3)CS[C@H]12)c1csc(N)n1` [CEFEPIME], the Lysis diameter came out at 27 mm in experiment [1], 29 mm in experiment [2], 30 mm in experiment [3] and 19 mm in experiment [4]. The Susceptibility result in experiment [5] and in experiment [6] was “+/-” each time.
As to `CO/N=C(\C(=O)N[C@@H]1C(=O)N2C(C(=O)O)=C(COC(C)=O)CS[C@H]12)c1csc(N)n1` [CEFOTAXIME], the Lysis diameter in experiment [1] is listed as 17 mm; in experiment [2], 18 mm; in experiment [3], 23 mm; in experiment [4] it was 15 mm.
The corresponding values for `CO[C@@]1(NC(=O)Cc2cccs2)C(=O)N2C(C(=O)O)=C(COC(N)=O)CS[C@@H]21` [CEFOXITIN] are 7 mm, 12 mm, 16 mm and 6 mm.
As to `CO/N=C(\C(=O)N[C@@H]1C(=O)N2C(C(=O)[O-])=C(C[n+]3cccc4c3CCC4)CS[C@H]12)c1csc(N)n1` [CEFPIROME], the Lysis diameter came out at 26 mm in experiment [1], 31 mm in experiment [2], 31 mm in experiment [3] and 19 mm in experiment [4].
Take `CC(C)(O/N=C(\C(=O)N[C@@H]1C(=O)N2C(C(=O)[O-])=C(C[n+]3ccccc3)CS[C@H]12)c1csc(N)n1)C(=O)O` [CEFTAZIDIME]: the Lysis diameter in experiment [1] worked out at 11 mm; in experiment [2] it was 15 mm; in experiment [3], 20 mm; in experiment [4], 8 mm.
